Experimental data: ChEMBL document CHEMBL1149843, “Antimicrobial triterpenoids from Vladimiria muliensis” (2008)
In brackets after ≈: the same amount, converted by molar mass.

Columns and labels:
Assay type in all cases: functional
[1] = tested on: Enterococcus faecalis; assay: Antimicrobial activity against Enterococcus faecalis by broth microdilution method
In short: (§1)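 Bacteria were grown on MH agar at 37 °C for 24 h, then diluted to about 1 × 10^7 CFU/mL. Compounds were dissolved in DMSO. MIC was determined by broth microdilution as the lowest concentration with no growth by turbidity, with MTT absorbance read at 570 nm. Duplicates, repeated three times.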

[2] = tested on: Pseudomonas aeruginosa; assay: Antimicrobial activity against Pseudomonas aeruginosa by broth microdilution method; in short: as §1
[3] = tested on: Escherichia coli; assay: Antimicrobial activity against Escherichia coli by broth microdilution method; in short: as §1
[4] = tested on: Staphylococcus aureus; assay: Antimicrobial activity against Staphylococcus aureus by broth microdilution method; in short: as §1
[5] = tested on: Candida albicans; assay: Antimicrobial activity against Candida albicans by broth microdilution method
In short: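 C. albicans was grown on PDA agar at 28 °C for 48 h, then diluted to about 1 × 10^7 CFU/mL. Compounds were dissolved in DMSO. MIC was determined by broth microdilution as the lowest concentration with no growth by turbidity, with MTT absorbance read at 570 nm. Duplicates, repeated three times.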

[6] = tested on: Bacillus cereus; assay: Antimicrobial activity against Bacillus cereus by broth microdilution method; in short: as §1

Row | SMILES | MIC [1] | MIC [2] | MIC [3] | MIC [4] | MIC [5] | MIC [6]
1 | C[C@H]1[C@H](C)CC[C@]2(C)CC=C3[C@](C)([C@H]12)[C@H]1O[C@H]1[C@@H]1[C@@]2(C)CC[C@H](O)C(C)(C)[C@@H]2CC[C@@]31C | 36.3 µM (≈ 16 µg/mL) | 36.3 µM (≈ 16 µg/mL) | 36.3 µM (≈ 16 µg/mL) | 72.7 µM (≈ 32 µg/mL) | 36.3 µM (≈ 16 µg/mL) | 72.7 µM (≈ 32 µg/mL)
2 | CC1COc2c(N3CCN(C)CC3)c(F)cc3c(=O)c(C(=O)O)cn1c23 (stereo unspecified) [OFLOXACIN] | 0.86 µM (≈ 0.311 µg/mL) | 0.43 µM (≈ 0.155 µg/mL) | 0.43 µM (≈ 0.155 µg/mL) | 0.43 µM (≈ 0.155 µg/mL) | – | 0.86 µM (≈ 0.311 µg/mL)
3 | C[C@H]1[C@H](C)CC[C@]2(C)CC[C@]3(C)C(=C[C@@H](O)[C@@H]4[C@@]5(C)CCC(=O)C(C)(C)[C@@H]5CC[C@]43C)[C@H]12 | 35.2 µM (≈ 15.5 µg/mL) | 70.4 µM (≈ 31 µg/mL) | 70.4 µM (≈ 31 µg/mL) | 35.2 µM (≈ 15.5 µg/mL) | 70.4 µM (≈ 31 µg/mL) | 70.4 µM (≈ 31 µg/mL)
4 | C[C@H]1[C@H](C)CC[C@]2(C)CC[C@]3(C)C(=C[C@@H](O)[C@H]4[C@@]3(C)[C@H](O)C[C@@]35OO[C@@H](CC(=O)C3(C)C)[C@]45C)[C@H]12 | 31.9 µM (≈ 15.5 µg/mL) | 31.9 µM (≈ 15.5 µg/mL) | 31.9 µM (≈ 15.5 µg/mL) | 14.9 µM (≈ 7.25 µg/mL) | 31.9 µM (≈ 15.5 µg/mL) | 63.8 µM (≈ 31.1 µg/mL)
5 | CO[C@@H]1C[C@@]2(C)[C@@H]3[C@@H](C)[C@H](C)CC[C@]3(C)CC[C@]2(C)C2=C1[C@@]1(C)CC[C@H](OC(C)=O)C(C)(C)[C@@H]1C[C@H]2O | 89.5 µM (≈ 46.1 µg/mL) | 44.7 µM (≈ 23 µg/mL) | 89.5 µM (≈ 46.1 µg/mL) | 89.5 µM (≈ 46.1 µg/mL) | 89.5 µM (≈ 46.1 µg/mL) | 179 µM (≈ 92.1 µg/mL)

Next, values leading:

Row | MIC [1] | MIC [2] | MIC [3] | MIC [4] | MIC [5] | MIC [6] | SMILES
6 | 142 µM (≈ 63.1 µg/mL) | 283 µM (≈ 125 µg/mL) | 142 µM (≈ 63.1 µg/mL) | 70.1 µM (≈ 31 µg/mL) | 283 µM (≈ 125 µg/mL) | 283 µM (≈ 125 µg/mL) | C[C@H]1[C@H](C)CC[C@]2(CO)CC[C@]3(C)C(=CC[C@@H]4[C@@]5(C)CC[C@H](O)C(C)(C)[C@@H]5CC[C@]43C)[C@H]12 [UVAOL]
7 | 50 µM (≈ 23 µg/mL) | 140 µM (≈ 64.5 µg/mL) | 140 µM (≈ 64.5 µg/mL) | 69.6 µM (≈ 32.1 µg/mL) | 69.6 µM (≈ 32.1 µg/mL) | 140 µM (≈ 64.5 µg/mL) | C[C@@H]1CC[C@]2(C)CC[C@]3(C)[C@@](O)(CC[C@@H]4[C@@]5(C)CC[C@H](O)C(C)(C)[C@@H]5CC[C@]43C)[C@]2(O)[C@H]1C
